Experimental data: publication PMC6585414 (Infection and Drug Resistance, 2019)
No end group written: not given here.

Columns and labels:
[1] = Serum biochemical factors after intraperitoneal injection; format: in vivo, mouse; settings: blood 48 h after the injection, mean ± standard deviation
In short: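 Mice given PBS (control) or peptide at 50 or 100 μg/mouse by single ip injection (100 μL/mouse). Blood (0.2 mL) drawn 48 h later and serum GPT, GOT, total bilirubin and uric acid quantified. Five mice per group. Data shown as mean ± SD, compared by ANOVA, p<0.05 taken as significant.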

[2] = tested on: human embryonic kidney cells (HEK-293); assay: MTT cytotoxicity assay; format: cell-based; settings: 1.56–50 μg/mL, 48 h, 37°C, in words (Figure 6)
In short: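 HEK-293 cells seeded fresh at 1×10^5 cells/well, exposed to twofold serial peptide dilutions (1.56–50 μg/mL) at 37°C in 5% CO2 for 48 h. MTT (5 mg/mL stock, 10 μL) then added for 4 h. Formazan dissolved in 100% DMSO, absorbance read at 575 nm, percentage viable cells derived. Triplicate, three independent repeats, mean ± SD.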

FFHHIFRGIVHVGKTAHRLVTG-NH2 [I16A-piscidin-1]
Serum level of GOT ([1]; 50 μg/mouse ip): 9.22±0.90 U/L | Serum level of GPT ([1]; 50 μg/mouse ip): 5.92±1.10 U/L | Serum level of TBIL ([1]; 50 μg/mouse ip): 0.20 ± 0.04 mg/dL | Serum level of UA ([1]; 50 μg/mouse ip): 0.39 ± 0.12 mg/dL | Serum level of GOT ([1]; 100 μg/mouse ip): 11.08±0.94 U/L | Serum level of GPT ([1]; 100 μg/mouse ip): 7.33±1.10 U/L | Serum level of TBIL ([1]; 100 μg/mouse ip): 0.53 ± 0.08 mg/dL | Serum level of UA ([1]; 100 μg/mouse ip): 0.77 ± 0.14 mg/dL

FFHHIFRGIVHVGKTKHRLVTG-NH2 [I16K-piscidin-1]
Serum level of GOT ([1]; 50 μg/mouse ip): 8.88±0.86 U/L | Serum level of GPT ([1]; 50 μg/mouse ip): 6.43±0.86 U/L | Serum level of TBIL ([1]; 50 μg/mouse ip): 0.20 ± 0.05 mg/dL | Serum level of UA ([1]; 50 μg/mouse ip): 0.41 ± 0.11 mg/dL | Serum level of GOT ([1]; 100 μg/mouse ip): 8.53±1.15 U/L | Cytotoxic activity against HEK-293 [2]: lowest activity against HEK-293 cells compared to other peptides

FFHHIFRGIVHVGKTIHRLVTG-NH2 [Piscidin-1, reference compound]
Serum level of GOT ([1]; 50 μg/mouse ip): 9.48±1.06 U/L | Serum level of GPT ([1]; 50 μg/mouse ip): 5.83±0.52 U/L | Serum level of TBIL ([1]; 50 μg/mouse ip): 0.19 ± 0.04 mg/dL | Serum level of UA ([1]; 50 μg/mouse ip): 0.45 ± 0.06 mg/dL | Serum level of GOT ([1]; 100 μg/mouse ip): 10.64±0.97 U/L | Serum level of GPT ([1]; 100 μg/mouse ip): 4.62±0.42 U/L | Serum level of TBIL ([1]; 100 μg/mouse ip): 0.27 ± 0.07 mg/dL | Serum level of UA ([1]; 100 μg/mouse ip): 0.53 ± 0.08 mg/dL | Cytotoxic activity against HEK-293 [2]: highest cytotoxic activity

FFHHIFRGAVHVGKTIHRLVTG-NH2 [I9A-piscidin-1]
Serum level of GOT ([1]; 50 μg/mouse ip): 8.96±1.12 U/L | Serum level of GPT ([1]; 50 μg/mouse ip): 6.67±0.47 U/L | Serum level of TBIL ([1]; 50 μg/mouse ip): 0.21 ± 0.06 mg/dL | Serum level of UA ([1]; 50 μg/mouse ip): 0.42 ± 0.07 mg/dL | Serum level of GOT ([1]; 100 μg/mouse ip): 10.86±1.07 U/L | Serum level of GPT ([1]; 100 μg/mouse ip): 7.17±0.37 U/L | Serum level of TBIL ([1]; 100 μg/mouse ip): 0.51 ± 0.09 mg/dL | Serum level of UA ([1]; 100 μg/mouse ip): 0.87 ± 0.09 mg/dL

FFHHIFRGKVHVGKTIHRLVTG-NH2 [I9K-piscidin-1]
Serum level of GOT ([1]; 50 μg/mouse ip): 9.27±0.78 U/L | Serum level of GPT ([1]; 50 μg/mouse ip): 6.26±0.22 U/L | Serum level of TBIL ([1]; 50 μg/mouse ip): 0.18 ± 0.07 mg/dL | Serum level of UA ([1]; 50 μg/mouse ip): 0.43 ± 0.05 mg/dL | Serum level of GOT ([1]; 100 μg/mouse ip): 10.32±0.88 U/L | Serum level of GPT ([1]; 100 μg/mouse ip): 6.86±0.82 U/L | Serum level of TBIL ([1]; 100 μg/mouse ip): 0.48 ± 0.10 mg/dL | Serum level of UA ([1]; 100 μg/mouse ip): 0.81 ± 0.07 mg/dL
